Reference: the EternaBench riboswitch data

Tested on: MS2 coat protein
Assay: apparent Kd, MS2 coat protein; higher = weaker binding; RNA-MaP array; FMN 200 µM where present
Summary of the method: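 The apparent Kd comes from binding curves fitted cluster by cluster, filtered, and summarised as a median. Those curves followed SNAP-549-labelled MS2 coat protein from 0.7 or 1.5 nM, doubling to 3 µM, on Illumina sequencing-chip clusters where stalled E. coli RNA polymerase had transcribed the designs, without and then with constant ligand. The buffer was 100 mM Tris-HCl pH 7.5, 80 mM KCl, 4 mM MgCl2, BSA, DTT, yeast tRNA and Tween-20, and green signal was normalised to red-channel RNA signal and control-cluster median Fmax.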

[1] = designed as: OFF switch for flavin mononucleotide, no ligand
[2] = ligand present: flavin mononucleotide, designed as: OFF switch for flavin mononucleotide
[3] = designed as: ON switch for flavin mononucleotide, no ligand
[4] = ligand present: flavin mononucleotide, designed as: ON switch for flavin mononucleotide

Sequence	apparent Kd [1]	apparent Kd [2]	apparent Kd [3]	apparent Kd [4]
UUCGUGCUGCUUUGCUGUACGAGUACAUGAGGAUCACCCAUGUAGGAUAUGGACAUGAGGAUCACCCAGAAGGAUAUGUGUUGC	113 nM	141 nM	–	–
GGAGCAUACAUUAACAUGAGGAUCACCCAUGUCAAAAGACAUGAGGAUAUGGAUCCGAAAAGGAUCCAGAAGGCAUGGUGCUCC	–	–	173 nM	11.5 nM
GAGGACUGAUAAUAAUGUAGAAAUACAUGAGGAUCACCCAUGUAGGAUAUCGUCAGGAAUACUGACGAGAAGGACAUACAGUCC	16 nM	23.2 nM	–	–
GCCUGUGAAGGAUAUACAUGAGGAUCACCCAUGUGGCGGGCAUACCCGCCGAGACCGUGUAGAAGGUCAUAGUA	67.5 nM	57.6 nM	–	–
ACUUCACAUGAGGAUCACCCAUGUCAGGAUAUCCAGCACUAGCAGGCUCGCUCUUGAAGGAGAAGGGACGGGUA	46.1 nM	54.6 nM	–	–
GUCAGCUCGUGAGGAUAUACAUCACUGCUUCGGCAGUGUAUUAAGACAACAUGAGGAUCACCCAUGUAGAAGGCACGAGCUGAU	16.9 nM	20.4 nM	–	–
AAAAAGUCAGGAUAUCCAAAAAAAAAAAAAAAAAAAAAAAAGGAGAAGGGACAUGAGGAUCACCCAUGUAAAAA	77.9 nM	85.3 nM	–	–
UUUUAACAUGAGGAUCACCCAUGUGAGGAUAUCGAAAUUUAUAUUAAUAUUUAUAUUUCGAGAAGGCACAUUUU	204 nM	191 nM	–	–
GGUACUCAAAGAGUACUUGGUCGAACAUGAGGAUCACCCAUGUAGGAUAUGCGAAGCAAGAAGUAGCAGAAGGACAUGUGCAGC	14.8 nM	43.7 nM	–	–
GUAACUCAUGUAGGAUAUGCAUGGCGAAGCUACGCAGAAGGACAUGAGGAUCACCCAUGUUCUAGCGUCUGGAUACAGAUGCAA	85.7 nM	327 nM	–	–
UUCAUCAGUGAAGGAUAUCUAUGUCCAACAUGAGGAUCACCCAUGUUGAGGAUUACCUAUGUGUAGGAGAAGGUCAAUAUAACU	–	–	6.79 nM	6.1 nM
UGACAUAUAUAGAAGGGUAGUAGGGUUUUACAUGAGGAUCACCCAUGUAUUAUAGGAUAUGUGUAAAGUUAUUAUUAAAGUAAA	22.5 nM	17.2 nM	–	–
AUUUUAACAUAGGAUAUCGAAUUUAUUAUUUAACGAGAAGGAUGAACAUGAGGAUCACCCAUGUGGUAUCAUGG	217 nM	93.6 nM	–	–
UUCUUACAUGAGGAUCACCCAUGUCAGGAUAUCUCCUCACUGCGCUUGCGCAGUGGAUAGAGAAGGGACAGGCU	56.8 nM	50.1 nM	–	–
UCGCCAGGUACAGGAUAUGUGGAUCAGUCAAGUAAUUUGCUGAACAUGAGGAUCACCCAUGUAUCACAGAAGGGUGCCUCAAAA	–	–	173 nM	8.41 nM
UUUUUAAAUAUAGGAUAUGGAAACAUGAGGAUCACCCAUGUAUGAUAAGAUAAAUUAUGAUAUAGCCAGAAGGAUAUUAUUUUU	–	–	32.1 nM	29.7 nM
AUAUGAUAGAUAGGAUAUACUAUGGUUGAAUAUGUAGAAGGAUCAAUAGGGAAAUGUACAUGAGGAUCACCCAUGUUAUGGAUU	–	–	32.9 nM	31.3 nM
UAUGUUGUUGUGAGGAUAUACUUUGUUUGACCGUAGUAGAAGGCACAUGAGGAUCACCCAUGUAGAUUUUUGGU	9.74 nM	13.6 nM	–	–
UUUUAGAGAGGAUAUACAUUUUUUUAUUUAUUUAUAAUAUUACAUGAGGAUCACCCAUGUAGAAGGCUCAUUUU	28.8 nM	22 nM	–	–
GUAGCUAUCGGAGGAUAUUCAUAGCCGAAAGGCACAUGAGGAUCACCCAUGUGCGGAAACGCUUGGGAGAAGGCCGAUAGCUAC	–	–	25 nM	15.1 nM
GUGUACAGAGGAUAUACAUAAGCAUGGAAACAUGCAACCUCACAUGAGGAUCACCCAUGUAGAAGGCUGUACAC	161 nM	65.3 nM	–	–
AGGCAGCAAGGAUAUACAUAAUUCCUACAAGUCAGCAUAGGACAUGAGGAUCACCCAUGUAGAAGGUGCAAAGA	24.1 nM	46.3 nM	–	–
GGACGGAAAGUGAGGAUAUGCUCUACCUCGGUAGAGCAGAAGGCACAUGAGGAUCACCCAUGUGAUUACUGUUC	25.5 nM	184 nM	–	–
ACAUGAUCAGGAUAUACAUGAGGAUCACCCAUGUAUUUCAAAAAGGGACUUUCUUUAUGUAGAAGGGAUCUUGU	15.8 nM	43.1 nM	–	–

Sequence	apparent Kd [1]	apparent Kd [2]	apparent Kd [3]	apparent Kd [4]
AAAUAAAGCAGUGUAUUAAGAUCACAUGAGGAUCACCCAUGUAGAAGGCUCGAGCAAAAUGCUCGAGAGGAUAUACAACACUGC	10.2 nM	195 nM	–	–
GUCAGCUCGUGAGGAUAUACAACACUGCUUCGGCAGUGUAUUAUGAUCACAUGAGGAUCACCCAUGUAGAAGGCACGAGCUGAU	29.3 nM	230 nM	–	–
GAAGUUAGAGGAUAUACAUGAGGAUCACCCAUGUGUGUUGUGAACAAUGUAUGUUUAUGUAGAAGGCUAACUUC	79.4 nM	241 nM	–	–
GUAUAUCACUCAGGAUAUCUGUAAUUUGUUGAAACAUGAGGAUCACCCAUGUUCAUGAAUUUAUAGGAGAAGGGAGAGAUAUAC	–	–	4.58 nM	4.69 nM
GACUCGCGCACAGGAUAUCCACAGAGCGGACGUGGAGAAGGGUGACAUGAGGAUCACCCAUGUACGUGAGUCUAGAUCACUUCC	–	–	52.4 nM	31 nM
ACAAAUGGAGGAUAUACAUGAGGAUCACCCAUGUUUAUCCUACAUAUGUGAUAAUCAUGUAGAAGGCCAUAUGA	16.5 nM	12.5 nM	–	–
GUGCGAGGCUAGGAUAUUGUGGGUUUUUGUCUGCGAGAAGGAGCCACAUGAGGAUCACCCAUGUGGUGUUGCUC	64.4 nM	294 nM	–	–
GUACAGAGGGAGAAGGGCUAGGAGGUCCAGCUUAUGUGUGUUGCAACAUGAGGAUCACCCAUGUAGCAGGAUAUCCCUCGUACA	40.2 nM	257 nM	–	–
CGGGUCUGAGGAUAUCCAUCUUCAUACAUGAGGAUCACCCAUGUUCACCCUUGGGUUCCCGGAGAAGGCAGUUUUC	65 nM	67.8 nM	–	–
CUUUUGUGAGGAUAUCAGGUGUGCUAGCGUACUGGUACAUCUGAGAAGGCACAUGAGGAUCACCCAUGUUCCUU	13.4 nM	29.2 nM	–	–
CCCAUCGCAUGAGGAUAUGCUCCGGUUUCCGGAGCAGAAGGCAUGUCAUAAGACAUGAGGAUCACCCAUGUAGUUAAGAUGGGA	–	–	529 nM	30.4 nM
CGGCGUUGUCGAGAGGAUAUGCGGUGAUGGACAUGAGGAUCACCCAUGUUAGCGAUAGCAUUACGGUAGAAGGCUCUACAGCUGC	–	–	65 nM	17 nM
AUGGUACAUGAGGAUCACCCAUGUUAGGAUAUCGCGUGACCUAAAACUAAGAGACACACGAGAAGGGACGACAU	89.6 nM	78.1 nM	–	–
UCAGGAGUCACAGGAUAUCCGGCAUAGCAUACAGGAGAAGGGUGAUCACAAGCACAUGAGGAUCACCCAUGUGACAUUUGUGGA	–	–	115 nM	49.5 nM
GAAAAACAUGAGGAUCACCCAUGUAGAAAUAUGGGAGGAUAUACAAAGACGAAAGUCAAAGUAGAAGGCCUAAAAG	–	–	125 nM	31 nM
GAGCCUAAUGAGAAGGUGUGUAUAAAUUAUAUACAAGGAUAUCGGUCGAGCGUGUUGACAUGAGGAUCACCCAUGUUGAGGCUU	–	–	7.86 nM	5.29 nM
GUCAGCUCGUGAGGAUAUACAACACUGCUUCGGCAGUGUAUUAAAAUCACAUGAGGAUCACCCAUGUAGAAGGCACGAGCUGAU	5.04 nM	7.7 nM	–	–
AGUAUGUACGCAGGAUAUACAUGAGGAUCACCCAUGUGGAACAGUGUAGUACUAGUUGAUCCUCAGUAGAAGGGCGGCCGAAUA	49.3 nM	62.6 nM	–	–
AGCUGGUGACAGCAUCCAUCAAAACAUGAGGAUCACCCAUGUAGAAGGCUGUACGGUUACCGUACAGAGGAUAUACAAUGAUGG	7.61 nM	9.36 nM	–	–
GCUCUACAUGAGGAUCACCCAUGUCCAUCCGCACGAGGAUAUGCAUGGGCGAAAGCUGGUGCAGAAGGCGUGGGAC	–	–	190 nM	98.8 nM
CCCUAGAUCCGAGGAUAUACAAUCCGGAAACGGUACAUGAGGAUCACCCAUGUAGAAGGCGGAUCUACAGGUACUAAAGUACCC	7.3 nM	9.22 nM	–	–
UUAAAUCGAAACAUGAGGAUCACCCAUGUGUUGUAAUUAAUAUAGGAUAUGUAUAUACUUUUAUAAUAGAAGGAUGAUAAUACU	–	–	15.4 nM	11.1 nM
GUAGCUAGUAAAGGAUAUUAGUGUGUGUAAUAUUGAGAAGGUUACAUGAGGAUCACCCAUGUGAUCAAUCACUGUUAAGGUUGC	6.29 nM	6.33 nM	–	–
UUGGACGUCGUAGGAUAUGUAGGAUAUUCCUACAUGAGGAUCACCCAUGUUGACAUGGAAUAAGGACAGAAGGACGAUGUCCAU	–	–	23.4 nM	5.28 nM
